{"data": "Published values pooled from the literature", "note": "Lines come from different studies, so protocols differ."}
{"SMILES": "CCOC(=O)c1c(NC(=O)CNC(C)C)sc2c1CCCCC2", "species": "male mouse", "sample": "plasma", "route": "intraperitoneal", "dose": "100 mg/kg", "notes": "single dose", "Cmax": "6340 ng/mL"}
{"SMILES": "Cc1ncsc1-c1ccc([C@H](CC(=O)N2CCN(c3ccc(C#Cc4ccc(C(=O)N5CCC(n6cc(-c7ccc8c(c7)CCN8C(=O)Cc7cccc(OC(F)(F)F)c7)c7c(N)ncnc76)CC5)cc4)cn3)CC2)NC(=O)[C@@H]2C[C@@H](O)CN2C(=O)[C@@H](NC(=O)C2(F)CC2)C(C)(C)C)cc1", "species": "male C57BL/6 mouse", "sample": "plasma", "route": "intravenous", "dose": "1 mg/kg", "Cmax": "19600 ng/mL"}
{"SMILES": "COCC(=O)N1CCc2[nH]c3c(Cl)c(Cl)ccc3c2[C@@H]1C", "species": "C57BL/6 mouse", "sample": "blood", "route": "oral", "dose": "20 mg/kg", "Cmax": "3.47 µM"}
{"SMILES": "NCc1ccc(-c2nn(Cc3ccccc3)c3ccccc23)o1", "species": "male CD-1 mouse", "sample": "plasma", "route": "intraperitoneal", "dose": "30 mg/kg", "Cmax": "4030 ng/mL"}
{"SMILES": "Cc1cc(-c2ccnc3[nH]cc(F)c23)cc(F)c1[C@@]1(O)[C@H](C)CN(C2CCS(=O)(=O)CC2)C[C@@H]1C", "species": "male CD-1 mouse", "sample": "plasma", "route": "intravenous", "dose": "1 mg/kg", "Cmax": "1620 ng/mL"}
{"SMILES": "NCc1ccc(-c2nn(Cc3ccncc3)c3ccccc23)o1", "species": "male CD-1 mouse", "sample": "plasma", "route": "intraperitoneal", "dose": "30 mg/kg", "Cmax": "1150 ng/mL"}
{"SMILES": "COc1cccc2c(N3CCC(CCP(=O)(O)O)CC3)ncnc12", "species": "female BALB/c mouse", "sample": "serum", "route": "subcutaneous", "dose": "50 mg/kg", "notes": "tumour-bearing", "Cmax": "23000 ng/mL"}
{"SMILES": "COc1cc(C2C3=C(COC3=O)N(CCO)c3cc4c(cc32)CCC4)cc(OC)c1OC (centres unmarked)", "species": "female C57BL/6 mouse", "sample": "plasma", "route": "intraperitoneal", "dose": "50 mg/kg", "Cmax": "1040 ng/mL"}
{"SMILES": "C=CCn1c(=O)c2cnc(Nc3ccc(N4CCN(C)CC4)cc3)nc2n1-c1ccc2c(n1)[C@@](O)(CC)CC2", "species": "mouse", "sample": "plasma", "route": "oral", "dose": "60 mg/kg", "Cmax": "10.5 µM"}
{"SMILES": "COC1=CC(c2ccc[nH]2)=N/C1=C\\c1[nH]c(Cc2ccc(OC(F)(F)F)cc2)cc1Cc1ccc(OC(F)(F)F)cc1", "species": "male CD-1 mouse", "sample": "plasma", "route": "oral", "dose": "40 mg/kg", "notes": "single dose", "Cmax": "3950 ng/mL"}
{"SMILES": "CC(C)(C)c1sc2ncnc(Oc3c(F)cccc3OC(F)(F)F)c2c1-c1ccc(Cl)cc1", "species": "mouse", "sample": "plasma", "route": "oral", "dose": "30 mg/kg", "notes": "single dose", "Cmax": "10300 ng/mL"}
{"SMILES": "Cc1ncsc1-c1ccc([C@H](C)NC(=O)[C@@H]2C[C@@H](O)CN2C(=O)[C@@H](NC(=O)CCCCCCCCCCC(=O)NCCCn2cc(-c3ccc4c(c3)CCN4C(=O)Cc3cccc(OC(F)(F)F)c3)c3c(N)ncnc32)C(C)(C)C)cc1", "species": "mouse", "sample": "plasma", "route": "intravenous", "dose": "1 mg/kg", "Cmax": "2330 ng/mL"}
{"SMILES": "CN(C)C(=O)c1cc2cnc(Nc3ccc(-c4ccc5c(=O)cc(N6CCOCC6)oc5c4)cc3)nc2n1C1CCCC1", "species": "BALB/c mouse", "sample": "plasma", "route": "oral", "dose": "20 mg/kg", "Cmax": "1440 ng/mL"}
{"SMILES": "Cc1nc2ccc(OCc3ccc(C(F)(F)F)cc3)cc2[nH]1", "species": "male BALB/c mouse", "sample": "plasma", "route": "intravenous", "dose": "1 mg/kg", "Cmax": "4540 ng/mL"}
